From ChEMBL document CHEMBL1122624, “Activity of novel aminocannabinoids in baboons” (J Med Chem, 1984) come the findings set out here.

What all share (type): functional, organism-based
In assay [1] the test system is Cercopithecidae. Put plainly: Induction of yawning and scratching was determined in Baboons at a dose 5.0 mg/kg; absent. Set-up: dose 5 mg/kg. The procedure, abridged: (§1)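 Male or female baboons were given a single injection, with two animals per dose level. The same animals received the solvent alone 1 week later. Behaviour was scored by observation, including yawning, body scratching, motor activity, ptosis, posture and responsiveness.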

The subject of assay [2] is Cercopithecidae. As to the kind of experiment: Induction of yawning and scratching was determined in Baboons at a dose 2.0 mg/kg; absent. Set-up: dose 2 mg/kg. The procedure, abridged:
as §1

Assay [3] has as its system Cercopithecidae. As to the kind of experiment: Psychotropic effects in Baboons at a dose 2.0 mg/kg; - = no change. Also noted: dose 2 mg/kg. The procedure, abridged: as §1
Assay [4] deals with Cercopithecidae. Put plainly: Psychotropic effects in Baboons at a dose 5.0 mg/kg; +/- = tranquility. Also noted: dose 5 mg/kg. The procedure, abridged:
as §1

Assay [5] deals with Cercopithecidae. Put plainly: Psychotropic effects in baboons at a dose 10.0 mg/kg;+/- = tranquility. Set-up: dose 10 mg/kg. The procedure, abridged: as §1
The subject of assay [6] is Cercopithecidae. Put plainly: Induction of yawning and scratching was determined in Baboons at a dose 10.0 mg/kg; absent. Also noted: dose 10 mg/kg. The procedure, abridged:
as §1

Assay [7] has as its system Cercopithecidae. As to the kind of experiment: Psychotropic effects in Baboons at a dose 5.0 mg/kg; - = no change. Set-up: dose 5 mg/kg. The procedure, abridged: as §1
In assay [8] the test system is Cercopithecidae. As to the kind of experiment: Psychotropic effects in baboons at a dose 10.0 mg/kg; +/- = tranquility. Set-up: dose 10 mg/kg. In short, it runs like this: as §1
Assay [9] concerns Cercopithecidae. As to the kind of experiment: Induction of yawning and scratching was determined in Baboons at a dose 5.0 mg/kg; present. Set-up: dose 5 mg/kg. The procedure, abridged: as §1
Assay [10] deals with Cercopithecidae. Put plainly: Induction of yawning and scratching was determined in Baboons at a dose 2.0 mg/kg; present. Set-up: dose 2 mg/kg. The procedure, abridged: as §1
The subject of assay [11] is Cercopithecidae. Put plainly: Induction of yawning and scratching was determined in Baboons at a dose 10.0 mg/kg; present. Also noted: dose 10 mg/kg. The procedure, abridged:
as §1

The test system of assay [12] is Cercopithecidae. Put plainly: Psychotropic effects in Baboons at a dose 10.0 mg/kg; - = no change. Set-up: dose 10 mg/kg. In short, it runs like this:
as §1

Assay [13] relates to Cercopithecidae. As to the kind of experiment: Psychotropic effects in Baboons at a dose 1.0 mg/kg; - = no change. Set-up: dose 1 mg/kg. In short, it runs like this: as §1
The test system of assay [14] is Cercopithecidae. Put plainly: Psychotropic effects in Baboons at a dose 2.0 mg/kg; + = drowsiness, decreased motor activity, occasional partial ptosis, occasional head drop. Also noted: dose 2 mg/kg. In short, it runs like this:
as §1

Assay [15] concerns Cercopithecidae. As to the kind of experiment: Induction of yawning and scratching was determined in Baboons at a dose 1.0 mg/kg; absent. Also noted: dose 1 mg/kg. In short, it runs like this: as §1
For assay [16], the system named is Cercopithecidae. Put plainly: Psychotropic effects in Baboons at a dose 0.5 mg/kg; ++ = stupor, ataxia, suppression of motor activity, full ptosis, typical crouched posture (thinker position) kept for up to 3 h. Set-up: dose 0.5 mg/kg. In short, it runs like this: as §1
The test system of assay [17] is Cercopithecidae. As to the kind of experiment: Induction of yawning and scratching was determined in Baboons at a dose 0.5 mg/kg; absent. Also noted: dose 0.5 mg/kg. In short, it runs like this:
as §1

Assay [18] deals with Cercopithecidae. Put plainly: Psychotropic effects in Baboons at a dose 0.1 mg/kg; +/- = tranquility. Set-up: dose 0.1 mg/kg. The procedure, abridged:
as §1

Assay [19] relates to Cercopithecidae. Put plainly: Psychotropic effects in Baboons at a dose 1.0 mg/kg; +++ = severe stupor and ataxia, full ptosis, immobility, crouched posture lasting for more than 3 h, and absence of reaction to external stimuli. Set-up: dose 1 mg/kg. In short, it runs like this: as §1
Assay [20] deals with Cercopithecidae. Put plainly: Induction of yawning and scratching was determined in Baboons at a dose 0.1 mg/kg; absent. Set-up: dose 0.1 mg/kg. In short, it runs like this: as §1
Assay [21] has as its system Cercopithecidae. Put plainly: Psychotropic effects in Baboons at a dose 0.05 mg/kg; + = drowsiness, decreased motor activity, occasional partial ptosis, occasional head drop. Also noted: dose 0.05 mg/kg. The procedure, abridged: as §1
In assay [22] the test system is Cercopithecidae. As to the kind of experiment: Psychotropic effects in Baboons at a dose 0.1 mg/kg; ++ = stupor, ataxia, suppression of motor activity, full ptosis, typical crouched posture (thinker position) kept for up to 3 h. Also noted: dose 0.1 mg/kg. In short, it runs like this:
as §1

In assay [23] the test system is Cercopithecidae. Put plainly: Induction of yawning and scratching was determined in Baboons at a dose 0.05 mg/kg; absent. Set-up: dose 0.05 mg/kg. The procedure, abridged: as §1
Assay [24] deals with Cercopithecidae. Put plainly: Psychotropic effects in baboons at a dose 0.5 mg/kg; +++ = severe stupor and ataxia, full ptosis, immobility, crouched posture lasting for more than 3 h, and absence of reaction to external stimuli. Set-up: dose 0.5 mg/kg. The procedure, abridged:
as §1

In assay [25] the test system is Cercopithecidae. As to the kind of experiment: Induction of yawning and scratching was determined in Baboons at a dose 4.0 mg/kg; absent. Set-up: dose 4 mg/kg. In short, it runs like this:
as §1

For assay [26], the system named is Cercopithecidae. Put plainly: Psychotropic effects in Baboons at a dose 4.0 mg/kg; - = no change. Also noted: dose 4 mg/kg. The procedure, abridged:
as §1

Calls of active or inactive are those of the source. The rule behind the calls is not given here.

Regarding `CCCCCc1cc(O)c2c(c1)OC(C)(C)[C@@H]1CCC(CNC)CC21` (stereo partly drawn), the result with Cercopithecidae [1], in the assay with Cercopithecidae [2], in the assay on Cercopithecidae [3] and with Cercopithecidae [6] was inactive. The Activity entry in the assay on Cercopithecidae [4] and in the assay on Cercopithecidae [5] was “+/-” throughout.
Turning to `CCCCCc1cc(O)c2c(c1)OC(C)(C)[C@@H]1CC[C@H](CNC)CC21` (stereo partly drawn), the result with Cercopithecidae [7] and with Cercopithecidae [3] was inactive. The Activity result is on record as “+/-” with Cercopithecidae [8], “present” in the assay with Cercopithecidae [9], “present” in the assay with Cercopithecidae [10] and “present” in the assay on Cercopithecidae [11].
For `CCCCCc1cc(O)c2c(c1)OC(C)(C)[C@@H]1CC[C@H](CN(C)C)CC21` (stereo partly drawn), the result with Cercopithecidae [7], in the assay on Cercopithecidae [3] and in the assay on Cercopithecidae [12] was inactive. In addition, the Activity result in the assay with Cercopithecidae [9], with Cercopithecidae [10] and in the assay on Cercopithecidae [11] was “present” in each case.
For the molecule `CCCCCc1cc(O)c2c(c1)OC(C)(C)[C@@H]1CC[C@H](C)CC21` (stereo partly drawn), the outcome with Cercopithecidae [13], with Cercopithecidae [2] and with Cercopithecidae [15] was inactive. Besides, the Activity result in the assay with Cercopithecidae [14] was “drowsiness, decreased motor activity, occasional partial ptosis, occasional head drop”.
As to `CCCCCc1cc(O)c2c(c1)OC(C)(C)[C@@H]1CC[C@@H](C)CC21` (stereo partly drawn), the Activity entry was “severe stupor and ataxia, full ptosis, immobility, crouched posture lasting for more than 3 h, and absence of reaction to external stimuli” in the assay with Cercopithecidae [16]; “+/-” with Cercopithecidae [18]; “severe stupor and ataxia, full ptosis, immobility, crouched posture lasting for more than 3 h, and absence of reaction to external stimuli” with Cercopithecidae [19]. Besides, the outcome with Cercopithecidae [17], in the assay with Cercopithecidae [15] and with Cercopithecidae [20] was inactive.
Regarding `CCCCCc1cc(O)c2c(c1)OC(C)(C)[C@@H]1CC=C(C)C[C@@H]21`, in the assay on Cercopithecidae [21], the Activity entry is “Weak activity”. Moreover, the result in the assay with Cercopithecidae [22] and in the assay on Cercopithecidae [24] was Active. In addition, the result with Cercopithecidae [17], in the assay with Cercopithecidae [23] and in the assay on Cercopithecidae [20] was inactive.
As to `CCCCCc1cc(O)c2c(c1)OC(C)(C)[C@@H]1CCC(CN(C)C)CC21` (stereo partly drawn), the outcome in the assay on Cercopithecidae [2], with Cercopithecidae [3], with Cercopithecidae [25] and in the assay on Cercopithecidae [26] was inactive.
